# Hits are enriched below; roughly 4.2% of the tested compounds scored in any of these assays.
# M18AAP inhibitor: PfM18AAP enzyme inhibition; recombinant PfM18AAP, H-Glu-NHMec fluorogenic cleavage; inhibition, % at 7.35 µM; actives 1.2% (n = 290,000);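 active means inhibition above the campaign mean inhibition over all tested compounds plus 3 SD, cut at about 28% in these data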;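 further: 0% = plate median of test compound wells and 100% = 2 mM ZnCl2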
# SENP1 FRET inh: blocks the human SENP1 SUMO protease catalytic domain | Q9P0U3 | recombinant SENP1 catalytic domain, CyPet-SUMO1-YPet FRET cleavage | inhibition, % at 10 µM | actives 0.21% (n = 360,000) | AID 624204;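 active means inhibition at least 30% at 10 µM, raw YFP signal under a set limit, fluorescence ratio 0.5 to 1.5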;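 further: 0% = enzyme with DMSO and 100% = no enzyme wells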
# Target sequence (Q9P0U3 419-644 limits assumed): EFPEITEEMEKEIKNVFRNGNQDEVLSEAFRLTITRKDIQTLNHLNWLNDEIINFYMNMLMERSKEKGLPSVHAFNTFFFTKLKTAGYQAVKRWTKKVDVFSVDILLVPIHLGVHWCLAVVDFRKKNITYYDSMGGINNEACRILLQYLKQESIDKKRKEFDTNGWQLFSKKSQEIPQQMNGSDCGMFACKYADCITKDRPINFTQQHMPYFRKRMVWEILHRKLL
#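 Material: hSENP1 catalytic domain, recombinant; medium: Tris pH 8 with BME, BSA, NP40 and catalase; compound: single concentration of 10 µM compound, 0.5% DMSO final; technique: FRET read of cyan and yellow fluorescence; timing: 50 min enzyme reaction, room temperature, light-protected; reagent: SFCypet-SUMO1-SFYpet substrate at 25 nM; control set: no-enzyme low, enzyme-DMSO high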
# HDAC3 inhib: inhibitors of human histone deacetylase 3. O15379. recombinant HDAC3, fluorogenic peptide/trypsin coupled, fluorescence. inhibition, % at 8.3 µM. actives 0.15% (n = 320,000); in the data active means inhibition above about 26%, passing the limit was not always enough
# Target sequence (O15379 whole entry, looked up): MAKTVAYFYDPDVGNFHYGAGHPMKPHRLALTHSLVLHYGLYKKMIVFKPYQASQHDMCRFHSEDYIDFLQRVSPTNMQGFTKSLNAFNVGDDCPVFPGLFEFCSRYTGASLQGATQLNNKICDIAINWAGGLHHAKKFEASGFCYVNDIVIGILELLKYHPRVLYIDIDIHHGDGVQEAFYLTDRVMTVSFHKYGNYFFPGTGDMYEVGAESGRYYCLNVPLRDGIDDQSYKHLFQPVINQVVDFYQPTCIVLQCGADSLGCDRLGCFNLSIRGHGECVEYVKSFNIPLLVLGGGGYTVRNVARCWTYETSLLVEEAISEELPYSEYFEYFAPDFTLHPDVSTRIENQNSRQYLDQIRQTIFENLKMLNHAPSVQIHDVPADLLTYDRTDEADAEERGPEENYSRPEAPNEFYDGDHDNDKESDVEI
# FXN GAA850 act: increases GAA850 frataxin promoter reporter activity; HEK293 lucGAA850 FXN promoter luciferase reporter, 24 h; percent of 10 µM SAHA response; activation, % at 6 µM; actives 0.56% (n = 360,000);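 active means activation above the average of all compounds screened plus 3 SD, cutoff fixed separately per campaign, cut at about 7.5% in these data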;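 further: 0% = DMSO wells and 100% = 10 µM SAHA wells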
# AHR act: human AHR activation. P35869. AHR-responsive luciferase reporter cells, luminescence. activation, % at 5 µM. actives 2.5% (n = 320,000); in the data active means activation above about 47%;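 further: 0% = vehicle wells and 100% = reference agonist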
# Fh CTSL1 inh: counter-screen for PFM18AAP inhibitors: inhibitors of F. hepatica cathepsin L1; recombinant F. hepatica cathepsin L1, Z-Leu-Arg-MCA fluorescence; inhibition, % at 5.96 µM; actives 0.49% (n = 300,000); AID 1906;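 active means inhibition above the mean of all tested compounds plus 3 SD, set per screening campaign, cut at about 17% in these data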;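 further: 0% = plate median of test compound wells and 100% = 1 µM Z-Phe-Ala-diazomethylketone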
# GAA30 counter: GAA30 FXN promoter activation counter-screen; shares compounds with FXN GAA850 act; HEK293 lucGAA30 FXN promoter luciferase, 24 h; DMSO = 0%, 5 µM ipriflavone = 100%; activation, % at 6 µM; actives 66% (n = 1,900); AID 588350;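 active means mean activation above the mean of solvent-only control wells plus 3 SD, cut at about 22% in these data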;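 further: counterscreen of GAA850 promoter hits where activity marks nonselective or luminescence artifacts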
# FXN GAA850 conf: GAA850 FXN promoter activation confirmation; shares compounds with FXN GAA850 act; HEK293 lucGAA850 FXN promoter luciferase reporter, 24 h; 100% = activation by SAHA; activation, % at 6 µM; actives 86% (n = 1,900); AID 588351;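 active means mean activation above a set limit taken from the primary screen, cut at about 8% in these data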;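 further: 0% = DMSO wells and 100% = 10 µM SAHA wells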
# * = called active by the depositor; u = inconclusive; x = no result given; ! = repeats disagree.
SMILES,M18AAP inhibitor,SENP1 FRET inh,HDAC3 inhib,FXN GAA850 act,AHR act,Fh CTSL1 inh,GAA30 counter,FXN GAA850 conf
CC(C)(C)OC(=O)NCc1ccc(CNC(=O)c2nc[nH]c2C(=O)N2CCN(c3ccccc3)CC2)cc1,x,-3,7,1,-1,x,x,x
CCCc1nc2ccccc2c2nc(N)nn12,16,1,-1,8.5*,3,2,16,7
Cn1cncc1C#Cc1ccc2cc(CCCO)oc(=O)c2c1,x,-3,-3,2,18,x,x,x
O=C(O)C1CC=CCC1C(=O)NCc1ccc(Cl)c(Cl)c1 (centres undefined),x,2,-2,0,0,2,x,x
Cn1c2ccccc2c(=O)c2ccc(C#CC3(N)CCCCC3)cc21,8,-29,-86,10*,32,-2,49*,46*
[O-][N+]1=c2ccc(Nc3ccccc3)cc2=NC12CCCCC2,13,11,13,10*,18,20*,46*,70*
NC(=O)COc1ccc(/C=N\NC(=O)c2ccc(-c3ccccc3)cc2)cc1,6,2,x,1,2,3,x,x
c1csc(-c2ccn[nH]2)c1,-2,0,-4,-1,6,-4,x,x
C[C@H](NC(=O)c1nc[nH]c1C(=O)N[C@@H](C)C(=O)OC(C)(C)C)C(=O)OCc1ccccc1,-10,-1,5,1,1,3,x,x
CC(C)c1ccccc1NC(=O)COC(=O)Cc1c[nH]c2ccccc12,6,4,3,1,8,-6,x,x
Cc1c(C=O)c2cc(OCc3ccccc3)ccc2n1C,1,3,11,7.7*,-1,2,105*,32*
C=CCNc1nc(SCC=C)nc2ccsc12,-1,-8,9,7.9*,10,1,21,9.7*
COc1ccc([C@@H]2[C@@H]3C(=O)N(C(C)(C)C)C(=O)[C@@H]3[C@]3(CC(C)C)C(=O)N(c4cccc(F)c4)C(=O)N23)cc1,x,-1,9,15*,1,0,46*,16*
CC1(C)CC(=O)C=C(c2ccc(-c3cccc4c3sc3ccccc34)cc2)C1=O,x,-1,x,1,x,x,x,x
COc1cc(O)c2c(=O)c(-c3ccc(O[C@@H]4O[C@H](CO)[C@@H](O)[C@H](O)[C@H]4O)cc3)coc2c1,-13,1,6,9.0*,x,x,108*,31*
Clc1ccc(OCCn2ccnc2)c(Cl)c1,-6,1,-5,1,25,1,x,x
COc1cccc(C(C(=O)NCc2ccccc2)N2CCN(c3ccccc3F)CC2)c1OC (centres undefined),x,1,x,x,x,x,x,x
COC(=O)c1c(-c2ccc(F)cc2)csc1NC(=O)c1ccco1,2,-2,4,9.6*,-1,-1,91*,38*
Cc1cccc(C)c1NC(=O)c1cccc2c1C(=O)N(C1CCCCC1)C2,1,2,10,-3,4,3,x,x
CCOC(=O)c1sc(NC(=O)CCN2CCCCCC2)c(C(=O)OCC)c1C,1,-7,-1,10*,-2,4,15,7
CC1C(=O)N(Cc2cn(Cc3ccco3)nn2)CCS(=O)(=O)N1Cc1ccc(-c2ccc(Cl)c(Cl)c2)cc1 (centres undefined),x,-5,x,0,x,x,x,x
COc1cccc(-c2cnc3c(NC=O)cc(-c4ccncc4)cn23)c1,x,-22,x,4,x,x,x,x
O=[N+]([O-])c1cccc(/C=N/n2c(-c3cccnc3)n[nH]c2=S)c1,8,0,u,0,14,1,x,x
COc1cccc(N=Nc2ccc(O)c3ncccc23)c1,5,3,0,9.6*,9,0,-107,-33
COc1ccccc1/C=C/C(=O)c1ccccc1,6,2,4,7.6*,x,x,87*,33*
SMILES,M18AAP inhibitor,SENP1 FRET inh,HDAC3 inhib,FXN GAA850 act,AHR act,Fh CTSL1 inh,GAA30 counter,FXN GAA850 conf
O=C(C(=O)c1ccc(O)c(O)c1)c1ccc(O)c(O)c1,x,2,x,0,x,x,x,x
Cc1c(CCOC(=O)C23CC4CC(CC(C)(C4)C2)C3)sc[n+]1CC(=O)c1ccccc1,-1,2,4,8.3*,-1,-1,31*,20*
Cc1cc(C(=O)OCC(=O)N(C)c2ccccc2)c(C)o1,x,1,6,1,2,x,x,x
CCCc1nn(-c2ccccc2)c2c1C(c1cccs1)C(C#N)=C(N)O2 (centres undefined),16,-2,0,1,0,0,x,x
COc1cc2c3c(cccc3c1)C(=O)N(CCN1CCCC1)C2=O,x,-90,x,27*,x,x,-29,131*
COc1ccc(C(CNC(=O)c2nn(-c3ccccc3)c(=O)c3ccccc23)N2CCOCC2)cc1 (centres undefined),x,-1,x,-1,x,x,x,x
CN(C)c1ccc(C(=O)/C=C/c2cccnc2)cc1,6,-7,3,8.8*,18,2,119*,37*
N#Cc1ccccc1OCc1nnc(-c2ccccc2Br)o1,-3,0,-7,8.8*,8,-5,102*,41*
O=C(c1ccco1)N1CCN(C2=NS(=O)(=O)c3ccccc32)CC1,4,0,1,1,4,-1,x,x
Cc1cc(/C=C2\NC(=S)N(C)C2=O)ccc1N1CCCC1,-8,-29,6,7.6*,17,1,107*,50*
Cc1cc2nc(SCC(=O)Nc3ccccc3C(=O)O)[nH]c2cc1C,-1,2,-3,9.6*,20,-3,62*,18*
Cc1cc(C)cc(Cn2cc(CN3CC(N4CCN(Cc5ccccc5F)CC4)CS3(=O)=O)nn2)c1 (centres undefined),x,-1,x,x,x,x,x,x
O=C(Nc1ccccc1)C1CCCN(C(=O)c2ccc(Cl)cc2)C1 (centres undefined),-2,1,7,0,-2,-1,x,x
COc1ccccc1Oc1ccc(N/C=C/C(=O)c2ccco2)cc1,1,-23,10,12*,17,1,83*,34*
O=c1[nH][nH]c(-c2ccccc2O)c1C(C[N+](=O)[O-])c1ccccc1 (centres undefined),21,-1,-3,2,6,2,x,x
Cc1ccsc1/C=N\NC(=O)c1cc(C(C)(C)C)[nH]n1,-3,0,-3,5,21,0,x,x
Cn1cncc1C#Cc1ccc2c(=O)c3ccccc3oc2c1,x,-2,-4,7.9*,-3,x,67*,40*

# Compound activity as filed in PubChem BioAssay.
